The subject of test [1] is Trypanosoma brucei. The experiment in a line: Tested in vitro for trypanocidal activity against a drug sensitive strain of Trypanosoma brucei Lab 110 EATRO. The class given is functional, organism-based. In outline: (§1)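 Bloodstream-form trypanosomes were grown in vitro in culture medium containing fetal bovine serum, which the paper notes contains polyamine oxidase. IC50 values in µM.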

Test [2] deals with Trypanosoma brucei. Description: Tested in vitro for trypanocidal activity against KETRI 243 an uncloned clinical isolate of Trypanosoma brucei. rhodesiense. The test is classed as functional, organism-based. In outline: as §1
Test [3] has as its system Trypanosoma brucei. The experiment in a line: Tested in vitro for trypanocidal activity against KETRI 243-As-10-3 a pentamidine and melarsoprol resistant clone of Trypanosoma brucei. rhodesiense KETRI 243. The class given is functional, organism-based. Summed up:
as §1

Test [4] concerns Trypanosoma brucei. Description: Tested in vitro for trypanocidal activity against KETRI 269 an uncloned clinical isolate of Trypanosoma brucei. rhodesiense. The class given is functional, organism-based. Summed up:
as §1

Another test concerns the target Trypanothione reductase (Trypanosoma cruzi, UniProt P28593). The experiment in a line: Tested for binding affinity against trypanothione reductase from Trypanosoma cruzi. Summed up: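 Recombinant T. cruzi TR purified from glutathione reductase-deficient E. coli SG5 strain. Activity read as NADPH oxidation at 340 nm, 23 °C, in HEPES 100 mM pH 7.25 with EDTA 1 mM, NADPH 0.18 mM and TR 2.2 µg/mL. Velocities taken at five trypanothione levels (15-75 µM) and five inhibitor levels. Km(obs) fitted by Michaelis–Menten; Ki from weighted regression of Km(obs) against [I].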

Trypanothione reductase, sequence (P28593 whole entry): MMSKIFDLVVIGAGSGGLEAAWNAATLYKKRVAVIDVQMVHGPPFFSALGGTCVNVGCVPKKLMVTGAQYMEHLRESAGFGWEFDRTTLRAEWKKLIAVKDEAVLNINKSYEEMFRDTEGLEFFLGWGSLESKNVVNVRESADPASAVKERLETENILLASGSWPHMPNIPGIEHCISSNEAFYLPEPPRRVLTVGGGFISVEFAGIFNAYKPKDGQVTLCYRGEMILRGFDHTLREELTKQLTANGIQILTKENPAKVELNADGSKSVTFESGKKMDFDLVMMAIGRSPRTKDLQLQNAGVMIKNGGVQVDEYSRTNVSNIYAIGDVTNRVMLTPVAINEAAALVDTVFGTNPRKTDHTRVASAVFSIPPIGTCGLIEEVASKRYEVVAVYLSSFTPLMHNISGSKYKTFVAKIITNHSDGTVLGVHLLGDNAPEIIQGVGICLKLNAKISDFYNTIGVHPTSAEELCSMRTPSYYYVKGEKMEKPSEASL

As to `c1ccc(CCCN(CCCCN(CCCc2ccccc2)CCCN(CCCc2ccccc2)CCCc2ccccc2)CCCN(CCCc2ccccc2)CCCc2ccccc2)cc1`, the IC50 (in general, the point on the concentration scale where inhibition reaches its midpoint) in the test on Trypanosoma brucei [1] came out at 22000 nM; in the test on Trypanosoma brucei [2] it was 35000 nM; with Trypanosoma brucei [3], 24000 nM; in the test on Trypanosoma brucei [4], 30500 nM. Also, affinity at Trypanothione reductase was put at a Ki of 10.3 µM.

`NCCCN(CCCCN(CCCN)CCCc1ccccc1)CCCc1ccccc1`: the IC50 in the test on Trypanosoma brucei [1] is 660 nM; in the test on Trypanosoma brucei [2], 790 nM; in the test on Trypanosoma brucei [3], 660 nM; in the test on Trypanosoma brucei [4], 580 nM.

On to `c1ccc(CCCNCCCCN(CCCNCCCc2ccccc2)CCCc2ccccc2)cc1`, for which the IC50 came out at 220 nM with Trypanosoma brucei [1], 360 nM with Trypanosoma brucei [2], 460 nM in the test with Trypanosoma brucei [3] and 540 nM in the test with Trypanosoma brucei [4]. Further, the affinity at Trypanothione reductase, expressed as Ki, was 3.5 µM.

Consider `c1ccc(CCCNCCCNCCCCNCCCN(CCCc2ccccc2)CCCc2ccccc2)cc1`, for which the IC50 in the test with Trypanosoma brucei [1] was 400 nM; in the test on Trypanosoma brucei [2] it was 160 nM; in the test on Trypanosoma brucei [3], 530 nM; with Trypanosoma brucei [4] it was 270 nM. Besides, the inhibition constant Ki (as a rule, the dissociation constant of the complex between target and ligand, obtained from inhibition or displacement) at Trypanothione reductase was 3.62 µM.

For `c1ccc(CCCNCCCN(CCCCN(CCCc2ccccc2)CCCN(CCCc2ccccc2)CCCc2ccccc2)CCCc2ccccc2)cc1`, the 50% inhibitory concentration (IC50) in the test with Trypanosoma brucei [1] was 3050 nM; with Trypanosoma brucei [2], 3350 nM; in the test with Trypanosoma brucei [3], 5500 nM; with Trypanosoma brucei [4] it was 2200 nM. In addition, at Trypanothione reductase, the Ki is 0.151 µM.

With `NCCCN(CCCCN(CCCNCCCc1ccccc1)CCCc1ccccc1)CCCc1ccccc1`, the IC50 in the test on Trypanosoma brucei [1] was determined as 270 nM; in the test on Trypanosoma brucei [2], 160 nM; with Trypanosoma brucei [3], 160 nM; in the test on Trypanosoma brucei [4], 160 nM. The inhibitory constant (Ki) on Trypanothione reductase was found to be 1.38 µM.

In the case of `NCCCCN(CCCNCCCc1ccccc1)CCCc1ccccc1.NCCCN(CCCCNCCCc1ccccc1)CCCc1ccccc1`, the half-inhibitory concentration (IC50) with Trypanosoma brucei [1] turned out to be 310 nM; in the test on Trypanosoma brucei [2], 530 nM; in the test with Trypanosoma brucei [3], 570 nM; with Trypanosoma brucei [4], 380 nM. Moreover, the inhibition constant (Ki) on Trypanothione reductase stood at 4.67 µM.

At Trypanothione reductase, `NCCCNCCCCNCCCNCCCc1ccccc1` had an inhibitory constant (Ki) of 37.6 µM.

At Trypanothione reductase, `NCCCCN(CCCN)CCCc1ccccc1` yielded an inhibition constant (Ki) of 14.1 µM.

As for `c1ccc(CCCNCCCNCCCCNCCCNCCCc2ccccc2)cc1`, the half-inhibitory concentration (IC50) in the test with Trypanosoma brucei [1] turned out to be 810 nM; in the test with Trypanosoma brucei [2], 1500 nM; in the test with Trypanosoma brucei [3], 2200 nM; in the test on Trypanosoma brucei [4], 1800 nM. This compound yielded a Ki on Trypanothione reductase of 12.3 µM.

With `c1ccc(CCCNCCCN(CCCCN(CCCNCCCc2ccccc2)CCCc2ccccc2)CCCc2ccccc2)cc1`, the half-inhibitory concentration (IC50) with Trypanosoma brucei [1] came out at 120 nM; with Trypanosoma brucei [2], 140 nM; in the test with Trypanosoma brucei [3], 150 nM; in the test on Trypanosoma brucei [4], 160 nM. The same compound registered a Ki at Trypanothione reductase of 0.614 µM.

These data come from ChEMBL document CHEMBL1133793, “Polyamines with N-(3-phenylpropyl) substituents are effective competitive inhibitors of trypanothione reductase and trypanocidal agents” (Bioorg Med Chem Lett, 2001).
